Published values pooled from the literature.
Each line is one published result; the experiments were not run side by side.
Target: Cyclin-dependent kinase 5 (CDK5, Homo sapiens, UniProt Q00535)

Compound	assay	setting	remaining binding [%]
CC1CCCN1c1nccc(-c2cnn3ncccc23)n1 (stereo not shown)	binding	1 µM	96
COc1ncc2cc3ccccc3nc2c1C#N	cell-free assay, competition with immobilised ligand	5 µM	100
Cc1cnc(Nc2ccc(C(=O)N3CCC(N4CCCC4)CC3)cc2)nc1-c1cc2ccccc2s1	binding, competition with immobilised ligand	1 µM	76
CCN1CCN(Cc2ccc(C(=O)Nc3ccc(C)c(Oc4ccc5c(c4)CC(=O)N5)c3)cc2C(F)(F)F)CC1	binding, competition with immobilised ligand	1 µM	100
C[C@@H](c1ccc(-n2cnc3c(N)ncnc32)cc1)N1CCc2nn(C)c(Cc3ccccc3)c2C1=O	binding, competition with immobilised ligand	0.1 µM	39
CN(C)c1ncc(F)c(-c2cnn3ncccc23)n1	binding	1 µM	82
C[C@@H]1CN(c2cc(-c3n[nH]c4ccc(OC5(C)CC5)cc34)ncn2)C[C@H](C)O1	cell-free assay, competition with immobilised ligand	0.1 µM	100
CN(CCCC(F)(F)F)c1nccc(-c2cnn3ncccc23)n1	binding	1 µM	96
O=C(c1ccc(Nc2ncc(Cl)c(-c3ccc(Cl)s3)n2)cc1)N1CCC(N2CCCC2)CC1	binding, competition with immobilised ligand	1 µM	26
CN([C@@H]1CCc2c(CC(=O)O)c3ccccc3n2C1)S(=O)(=O)c1ccc(F)cc1	cell-free assay, competition with immobilised ligand	1 µM	100
CN(C)c1nccc(-c2cnn3ncccc23)n1	binding	1 µM	100
CNC(=O)Nc1ccc2c(c1)CC[C@@]21OC(=O)N(CC(=O)N(Cc2ccc(F)cc2)[C@@H](C)C(F)(F)F)C1=O	cell-free assay, competition with immobilised ligand	1 µM	84
COc1cnc(Nc2cccc(S(N)(=O)=O)c2)nc1N1CCN(c2ccccc2)C(=O)C1	binding, competition with immobilised ligand	1 µM	100
CC1=C(C#N)C(c2ccc3c(c2)c(NC(=O)c2ccccc2C)nn3C)C(C#N)=C(C)N1	cell-free assay, competition with immobilised ligand	1 µM	87
C[C@@H]1CCN(c2nccc(-c3cnn4ncccc34)n2)C1	binding	1 µM	100
Cc1cc(NC(=O)c2cccc(S(F)(F)(F)(F)F)c2)cc(-n2ccn3nc(-c4cccnc4)cc23)c1	cell-free assay, competition with immobilised ligand	1 µM	100
C=CC(=O)N1CCC(C(=O)NCC(=O)N2CCN(c3nc(-c4cnc(N)nc4C(F)F)nc(N4CCOCC4)n3)CC2)CC1	binding, competition with immobilised ligand	1 µM	100
CNCc1ccccc1-c1csc([C@H](C)Nc2nc(C)nc3cc(OC)c(OC)cc23)c1	cell-free assay, competition with immobilised ligand	1 µM	98
O=C(NCC1CCOCC1)c1n[nH]cc1NC(=O)c1c(F)cccc1F	binding, competition with immobilised ligand	1 µM	83
O=C(NCCCN1CCOCC1)c1ccc(Nc2nccc(-c3cc4ccccc4s3)n2)cc1	binding, competition with immobilised ligand	1 µM	84
N[C@@H]1CCN(c2nccc(-c3cnn4ncccc34)n2)C1	binding	1 µM	100
CSc1cccnc1N1CCN(Cc2nc3ccccc3[nH]2)CC1	cell-free assay, competition with immobilised ligand	1 µM	99
